One block for each compound: values may come before it.
Key:
[1] = tested on: Liver; assay: Drug uptake in mouse liver at 50 mg/kg, po in 20% HP-beta-CD measured at 8 hrs post dose; format: ADME, organism-based; set-up: dose 50 mg/kg, route oral; conditions: in vivo
How it was run: (§1)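 Female Swiss Webster mice, 8 weeks old, given a single 50 mg/kg oral gavage dose in 20% HPβCD or 20% Kolliphor. Tissues taken from three mice at 2 and 8 h post dose. Homogenized by probe sonication in PBS (1:4 w/v), protein precipitated with acetonitrile, and compound measured by LC-MS/MS in μM.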

[2] = tested on: Liver microsome; assay: Half life in human liver microsomes; format: ADME
[3] = tested on: Trypanosoma cruzi; assay: Antitrypanosomal activity against Trypanosoma cruzi Y luc infected in mouse assessed as inhibition of parasitemia at 40 mg/kg, ip bid in 60% DMSO administered for 4 consecutive days starting on day 3 of infection measured on day 7 post infection relative to vehicle-treated control
[4] = biological target: Cytochrome P450 3A4 (Homo sapiens, UniProt P08684); assay: Inhibition of CYP3A4 in human liver microsomes at 1 uM; format: ADME
[5] = tested on: Lung; assay: Drug uptake in mouse lung at 50 mg/kg, po in 20% HP-beta-CD measured at 8 hrs post dose; format: ADME, organism-based; set-up: dose 50 mg/kg, route oral; conditions: in vivo; how it was run: as §1
[6] = tested on: Lung; assay: Drug uptake in mouse lung at 50 mg/kg, po in 20% Kolliphor measured at 8 hrs post dose; format: ADME, organism-based; set-up: dose 50 mg/kg, route oral; conditions: in vivo; how it was run: as §1
[7] = Ratio of Kd(app) for Trypanosoma cruzi CYP51 to EC50 for Trypanosoma cruzi amastigotes infected in mouse C2C12 cells
How it was run: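 Ratio of apparent KD to EC50. Apparent KD was approximated from UV–vis spectrophotometric titration of T. cruzi CYP51 in aqueous solution. […] Compounds were added 24 h postinfection at 10 μM down to 5 pM for 72 h at 37 °C, 5% CO2. Fixed cells were DAPI-stained and imaged, in triplicate.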

[8] = Drug uptake in mouse fat at 50 mg/kg, po in 20% Kolliphor measured at 8 hrs post dose; format: ADME, organism-based, Adipose tissue; set-up: dose 50 mg/kg, route oral; conditions: in vivo; how it was run: as §1
[9] = tested on: Intestine; assay: Drug uptake in mouse intestine at 50 mg/kg, po in 20% Kolliphor measured at 8 hrs post dose; format: ADME, organism-based; set-up: dose 50 mg/kg, route oral; conditions: in vivo; how it was run: as §1
[10] = tested on: C2C12; assay: Cytotoxicity against mouse C2C12 cells up to 10 uM; format: cell-based
How it was run: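 Mouse C2C12 myoblasts infected with T. cruzi CA-I/72, then exposed at 24 h postinfection to compound at 10 μM down to 5 pM in 5-fold steps for 72 h at 37 °C. Cells fixed in paraformaldehyde, stained with DAPI and scored by automated imaging. Triplicate wells; uninfected and infected untreated wells as controls.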

[11] = tested on: Liver; assay: Drug uptake in mouse liver at 50 mg/kg, po in 20% Kolliphor measured at 8 hrs post dose; format: ADME, organism-based; set-up: dose 50 mg/kg, route oral; conditions: in vivo; how it was run: as §1
[12] = biological target: Sterol 14-alpha demethylase (Trypanosoma cruzi (strain CL Brener), UniProt Q7Z1V1); assay: Binding affinity to Trypanosoma cruzi CYP51 by UV-vis titration method; conditions: read-out: Kd(app)
[13] = tested on: Intestine; assay: Drug uptake in mouse intestine at 50 mg/kg, po in 20% HP-beta-CD measured at 8 hrs post dose; format: ADME, organism-based; set-up: dose 50 mg/kg, route oral; conditions: in vivo; how it was run: as §1
[14] = Drug uptake in mouse skeletal muscle at 50 mg/kg, po in 20% HP-beta-CD measured at 8 hrs post dose; format: ADME, organism-based, Muscle tissue; set-up: dose 50 mg/kg, route oral; conditions: in vivo; how it was run: as §1
[15] = tested on: Heart; assay: Drug uptake in mouse heart at 50 mg/kg, po in 20% Kolliphor measured at 8 hrs post dose; format: ADME, organism-based; set-up: dose 50 mg/kg, route oral; conditions: in vivo; how it was run: as §1
[16] = tested on: Trypanosoma cruzi; assay: Antitrypanosomal activity against Trypanosoma cruzi amastigotes infected in mouse C2C12 cells after 72 hrs by DAPI staining method; format: functional, organism-based; conditions: C2C12, 72 h
[17] = Drug uptake in mouse fat at 50 mg/kg, po in 20% HP-beta-CD measured at 8 hrs post dose; format: ADME, organism-based, Adipose tissue; set-up: dose 50 mg/kg, route oral; conditions: in vivo; how it was run: as §1
[18] = tested on: Trypanosoma cruzi; assay: Antitrypanosomal activity against Trypanosoma cruzi Y luc infected in mouse assessed as inhibition of parasitemia at 25 mg/kg, po bid in 20% Kolliphor administered for 4 consecutive days starting on day 3 of infection measured on day 7 post infection relative to vehicle-treated control; format: functional
How it was run: (§2)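 Female Swiss Webster mice, 8 weeks old, infected ip with 10^5 T. cruzi Y luc trypomastigotes. Only mice with detectable luminescence on day 3 were treated. Compound given by oral gavage bid for four days, as a suspension in 20% HPβCD or a solution in 20% Kolliphor, five mice per group. Vehicle group and benznidazole 50 mg/kg served as controls. On day 7, mice were injected ip with 150 mg/kg d-luciferin and imaged after 5 min under isoflurane. Percent inhibition calculated against untreated mice; two-tailed paired t test.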

[19] = biological target: T1, Cytochrome P450 1A2 (Homo sapiens, UniProt P05177); assay: Inhibition of CYP1A2 in human liver microsomes at 1 uM; format: ADME
T1 sequence (P05177 whole entry): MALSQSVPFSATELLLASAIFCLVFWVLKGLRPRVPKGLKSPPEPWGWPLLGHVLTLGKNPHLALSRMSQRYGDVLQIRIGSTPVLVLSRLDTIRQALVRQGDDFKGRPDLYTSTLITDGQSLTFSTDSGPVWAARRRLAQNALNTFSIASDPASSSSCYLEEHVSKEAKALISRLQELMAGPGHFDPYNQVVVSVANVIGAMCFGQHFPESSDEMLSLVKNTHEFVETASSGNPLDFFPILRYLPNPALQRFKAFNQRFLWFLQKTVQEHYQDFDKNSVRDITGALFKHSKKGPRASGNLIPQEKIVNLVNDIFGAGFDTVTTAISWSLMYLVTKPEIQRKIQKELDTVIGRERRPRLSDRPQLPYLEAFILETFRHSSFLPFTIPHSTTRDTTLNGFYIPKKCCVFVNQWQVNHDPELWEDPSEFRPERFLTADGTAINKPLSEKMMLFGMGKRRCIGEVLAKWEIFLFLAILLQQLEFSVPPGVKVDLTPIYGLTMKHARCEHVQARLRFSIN

[20] = tested on: Liver; assay: Half life in mouse liver microsomes; format: ADME
[21] = tested on: Liver microsome; assay: Half life in rat liver microsomes; format: ADME
[22] = Drug uptake in mouse skeletal muscle at 50 mg/kg, po in 20% Kolliphor measured at 8 hrs post dose; format: ADME, organism-based, Muscle tissue; set-up: dose 50 mg/kg, route oral; conditions: in vivo; how it was run: as §1
[23] = biological target: Cytochrome P450 2C9 (Homo sapiens, UniProt P11712); assay: Inhibition of CYP2C9 in human liver microsomes at 1 uM; format: ADME
[24] = tested on: Heart; assay: Drug uptake in mouse heart at 50 mg/kg, po in 20% HP-beta-CD measured at 8 hrs post dose; format: ADME, organism-based; set-up: dose 50 mg/kg, route oral; conditions: in vivo; how it was run: as §1
[25] = biological target: Cytochrome P450 2D6 (Homo sapiens, UniProt P10635); assay: Inhibition of CYP2D6 in human liver microsomes at 1 uM; format: ADME
[26] = Tmax in mouse at 50 mg/kg, po in 20% HP-beta-CD; format: ADME, organism-based; set-up: dose 50 mg/kg, route oral; conditions: in vivo
How it was run: (§3)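 Female Swiss Webster mice, 8 weeks old, given one oral gavage dose of 50 mg/kg as a 10 mg/mL preparation in the named vehicle (20% HPβCD suspension or 20% Kolliphor). Plasma sampled at about 0.25, 0.5, 1, 2, 4, 6, 8, 12 and 24 h, n = 3 per time point. Protein precipitated with 5 volumes acetonitrile, filtered, then LC-MS/MS. Values are averages of three mice.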

[27] = Clearance in mouse at 50 mg/kg, po in 20% Kolliphor; format: ADME, organism-based; set-up: dose 50 mg/kg, route oral; conditions: in vivo; how it was run: as §3
[28] = Clearance in mouse at 50 mg/kg, po in 20% HP-beta-CD; format: ADME, organism-based; set-up: dose 50 mg/kg, route oral; conditions: in vivo; how it was run: as §3
[29] = AUClast in mouse at 50 mg/kg, po in 20% HP-beta-CD; format: ADME, organism-based, Plasma; set-up: time 0 - last, dose 50 mg/kg, route oral; conditions: plasma; how it was run: as §3
[30] = tested on: Hepatocyte; assay: Cytotoxicity against mouse hepatocytes assessed as growth inhibition after 72 hrs by Cell Titer Glo assay
[31] = tested on: Brain; assay: Drug uptake in mouse brain at 50 mg/kg, po in 20% Kolliphor measured at 2 hrs post dose; format: ADME, organism-based; set-up: dose 50 mg/kg, route oral; conditions: in vivo; how it was run: as §1
[32] = tested on: Brain; assay: Drug uptake in mouse brain at 50 mg/kg, po in 20% HP-beta-CD measured at 8 hrs post dose; format: ADME, organism-based; set-up: dose 50 mg/kg, route oral; conditions: in vivo; how it was run: as §1
[33] = Half life in mouse at 50 mg/kg, po in 20% HP-beta-CD; format: ADME, organism-based; set-up: dose 50 mg/kg, route oral; conditions: in vivo; how it was run: as §3
[34] = tested on: Cardiomyocyte; assay: Cytotoxicity against mouse cardiomyocytes assessed as growth inhibition after 72 hrs by Cell Titer Glo assay
[35] = tested on: Trypanosoma cruzi; assay: Antitrypanosomal activity against Trypanosoma cruzi Y luc infected in mouse assessed as inhibition of parasitemia at 50 mg/kg, po bid in 20% Kolliphor administered for 4 consecutive days starting on day 3 of infection measured on day 7 post infection relative to vehicle-treated control; format: functional; how it was run: as §2
[36] = AUClast in mouse at 50 mg/kg, po in 20% Kolliphor; format: ADME, organism-based; set-up: time 0 - last, dose 50 mg/kg, route oral; conditions: plasma; how it was run: as §3
[37] = tested on: Brain; assay: Drug uptake in mouse brain at 50 mg/kg, po in 20% Kolliphor measured at 8 hrs post dose; format: ADME, organism-based; set-up: dose 50 mg/kg, route oral; conditions: in vivo; how it was run: as §1
[38] = Cmax in mouse at 50 mg/kg, po in 20% Kolliphor; format: ADME, organism-based; set-up: dose 50 mg/kg, route oral; conditions: in vivo; how it was run: as §3
[39] = Cmax in mouse at 50 mg/kg, po in 20% HP-beta-CD; format: ADME, organism-based; set-up: dose 50 mg/kg, route oral; conditions: in vivo; how it was run: as §3
[40] = Tmax in mouse at 50 mg/kg, po in 20% Kolliphor; format: ADME, organism-based; set-up: dose 50 mg/kg, route oral; conditions: in vivo; how it was run: as §3
[41] = Half life in mouse at 50 mg/kg, po in 20% Kolliphor; format: ADME, organism-based; set-up: dose 50 mg/kg, route oral; conditions: in vivo; how it was run: as §3

Chain of Cytochrome P450 2C9 (P11712 whole entry): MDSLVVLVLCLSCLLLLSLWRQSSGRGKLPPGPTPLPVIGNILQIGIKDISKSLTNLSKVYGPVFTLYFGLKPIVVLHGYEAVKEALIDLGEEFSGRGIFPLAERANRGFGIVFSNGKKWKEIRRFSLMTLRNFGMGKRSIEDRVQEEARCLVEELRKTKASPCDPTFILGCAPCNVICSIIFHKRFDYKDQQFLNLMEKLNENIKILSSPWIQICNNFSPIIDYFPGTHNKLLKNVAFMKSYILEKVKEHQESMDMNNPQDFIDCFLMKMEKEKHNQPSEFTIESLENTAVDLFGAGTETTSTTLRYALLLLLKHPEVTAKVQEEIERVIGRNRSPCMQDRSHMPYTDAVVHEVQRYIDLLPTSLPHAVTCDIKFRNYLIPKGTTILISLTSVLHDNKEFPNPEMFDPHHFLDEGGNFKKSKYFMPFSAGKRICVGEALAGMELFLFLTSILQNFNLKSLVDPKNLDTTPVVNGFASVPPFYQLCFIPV
Chain of Cytochrome P450 3A4 (P08684 whole entry): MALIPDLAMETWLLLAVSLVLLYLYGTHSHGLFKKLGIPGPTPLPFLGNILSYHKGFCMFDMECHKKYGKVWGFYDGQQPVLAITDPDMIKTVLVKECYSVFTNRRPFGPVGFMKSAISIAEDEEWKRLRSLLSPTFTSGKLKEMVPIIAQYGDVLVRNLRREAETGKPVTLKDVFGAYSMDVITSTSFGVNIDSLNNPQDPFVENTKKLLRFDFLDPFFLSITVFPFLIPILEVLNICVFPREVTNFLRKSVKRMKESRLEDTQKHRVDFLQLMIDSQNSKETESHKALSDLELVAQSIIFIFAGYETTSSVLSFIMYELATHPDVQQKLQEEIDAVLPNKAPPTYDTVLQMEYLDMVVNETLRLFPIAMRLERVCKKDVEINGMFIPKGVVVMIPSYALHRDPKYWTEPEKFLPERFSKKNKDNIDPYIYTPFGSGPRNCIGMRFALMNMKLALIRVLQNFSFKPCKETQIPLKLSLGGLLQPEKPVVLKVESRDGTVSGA
Chain of Cytochrome P450 2D6 (P10635 whole entry): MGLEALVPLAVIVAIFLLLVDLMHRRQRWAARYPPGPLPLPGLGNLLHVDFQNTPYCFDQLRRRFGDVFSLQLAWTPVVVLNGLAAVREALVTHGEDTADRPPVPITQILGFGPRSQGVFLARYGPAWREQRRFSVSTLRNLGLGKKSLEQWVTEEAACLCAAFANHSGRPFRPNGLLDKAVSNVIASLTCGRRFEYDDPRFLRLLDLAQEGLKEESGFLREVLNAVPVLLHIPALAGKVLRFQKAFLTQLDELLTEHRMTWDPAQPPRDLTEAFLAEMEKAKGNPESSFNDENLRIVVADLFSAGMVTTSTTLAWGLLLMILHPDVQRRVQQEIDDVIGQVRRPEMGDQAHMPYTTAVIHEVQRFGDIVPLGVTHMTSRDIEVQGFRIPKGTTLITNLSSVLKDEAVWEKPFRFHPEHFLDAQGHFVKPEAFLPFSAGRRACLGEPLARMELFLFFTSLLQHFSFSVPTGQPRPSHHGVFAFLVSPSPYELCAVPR
Chain of Sterol 14-alpha demethylase (Q7Z1V1 whole entry): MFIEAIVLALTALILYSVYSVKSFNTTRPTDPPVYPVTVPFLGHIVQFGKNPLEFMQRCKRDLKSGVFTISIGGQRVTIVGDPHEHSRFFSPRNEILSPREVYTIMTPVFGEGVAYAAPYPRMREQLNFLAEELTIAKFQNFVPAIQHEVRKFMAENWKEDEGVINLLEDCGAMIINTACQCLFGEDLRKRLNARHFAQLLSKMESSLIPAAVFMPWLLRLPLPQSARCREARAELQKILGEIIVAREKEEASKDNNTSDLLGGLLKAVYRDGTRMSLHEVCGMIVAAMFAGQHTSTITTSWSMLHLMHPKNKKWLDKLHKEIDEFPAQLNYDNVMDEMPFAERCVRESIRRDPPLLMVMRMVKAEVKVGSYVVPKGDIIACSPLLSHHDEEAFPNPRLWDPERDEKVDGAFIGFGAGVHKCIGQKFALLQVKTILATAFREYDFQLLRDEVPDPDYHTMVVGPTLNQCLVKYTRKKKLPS

- Drug uptake [1]: Active
- t1/2 [2]: 6 min
- inhibition (INH) [4]: 84%
- Drug uptake [5]: Active
- Drug uptake [6]: Active
- Drug uptake [8]: Active
- Drug uptake [9]: Active
- Drug uptake [11]: Active
- Kd [12]: 290 nM
- Drug uptake [13]: Active
- Drug uptake [14]: Active
- Drug uptake [15]: Active
- EC50 [16]: 59 nM
- Drug uptake [17]: Active
- inhibition (INH) [19]: 5%
- t1/2 [20]: 0.333 h
- t1/2 [21]: 0.3 h
- Drug uptake [22]: Active
- inhibition (INH) [23]: 95%
- Drug uptake [24]: Active
- inhibition (INH) [25]: 52%
SMILES: O=C(N[C@H](Cc1c[nH]c2ccccc12)C(=O)Nc1ccncc1)c1ccc(N2CCN(c3cccc(F)c3)CC2)cc1F
- inhibition in vivo at 40 mg/kg [3]: 97.9%
- Ratio [7]: 10
- Activity [10]: Non-toxic
- inhibition in vivo at 25 mg/kg [18]: 47.7%

- Drug uptake [1]: Active
- Drug uptake [5]: Active
- Drug uptake [6]: Active
- Tmax [26]: 2.67 h
- Drug uptake [8]: Active
- Drug uptake [9]: Active
- CL/F [27]: 83.5 mL/min/kg
- CL/F [28]: 562 mL/min/kg
- AUC(0-t) [29]: 2.37 µM·h
- Drug uptake [31]: Active
- Drug uptake [32]: Active
- half-life [33]: 1.45 h
- Drug uptake [11]: Active
- Drug uptake [13]: Active
- AUC(0-t) [36]: 17.7 µM·h
- Drug uptake [14]: Active
- Drug uptake [37]: Active
- Cmax [38]: 2080 nM
- Drug uptake [15]: Active
- Drug uptake [17]: Active
- Cmax [39]: 640 nM
- Tmax [40]: 4 h
- half-life [41]: 4.55 h
- Drug uptake [22]: Active
- Drug uptake [24]: Active
SMILES: O=C(N[C@H](Cc1c[nH]c2ccccc12)C(=O)Nc1ccncc1)c1ccc(N2CCN(c3ccc(F)c(F)c3)CC2)cc1F
- EC50 [30]: > 90000 nM
- Activity [10]: Non-toxic
- EC50 [34]: > 90000 nM
- inhibition in vivo at 50 mg/kg [35]: 98.6%

— ChEMBL document CHEMBL3352430, “4-Aminopyridyl-based CYP51 inhibitors as anti-Trypanosoma cruzi drug leads with improved pharmacokinetic profile and in vivo potency” (J Med Chem, 2014)
